Measurements taken from ChEMBL document CHEMBL4627263, “Hi-JAK-ing the ubiquitin system: The design and physicochemical optimisation of JAK PROTACs” (Bioorg Med Chem, 2020).
The source made the active and inactive calls. The rule behind the calls is not given here.

Assays:
[1] = target: T1, E3 ubiquitin-protein ligase XIAP/Tyrosine-protein kinase JAK1 (Homo sapiens) (UniProt P23458+P98170); assay: Protac activity at IAP/JAK1 in human THP1 cells assessed as increase in JAK1 degradation up to 10 uM after 24 hrs by Western blot analysis; assay type: cell-based; settings: THP-1
How it was run: (§1)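 Unstimulated THP-1 cells were exposed to PROTAC across 0.6–10 µM for 24 h. JAK1/JAK2 levels were read by automated Western blot using antibodies detecting only unphosphorylated JAK. % degradation is relative to basal levels in DMSO-treated cells, as the mean of separate experiments (n ≥ 3). Significance was assessed by one-tailed Student's t-test at each concentration.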

[2] = target: T2, E3 ubiquitin-protein ligase XIAP/Tyrosine-protein kinase JAK2 (Homo sapiens) (UniProt O60674+P98170); assay: Protac activity at IAP/JAK2 in human THP1 cells assessed as increase in JAK2 degradation up to 10 uM after 24 hrs by Western blot analysis relative to control; assay type: cell-based; settings: THP-1; how it was run: as §1
[3] = Lipophilicity, log D of the compound at pH 7.4 by chromatographic method; assay type: physicochemical; settings: buffer
[4] = target: T1, E3 ubiquitin-protein ligase XIAP/Tyrosine-protein kinase JAK1 (Homo sapiens); assay: Protac activity at IAP/JAk1 in human PBMC cells assessed as reduction in IL2-induced IFNgamma production measured after 1 hr; assay type: cell-based
How it was run: (§2)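 Human PBMCs were given a 1 h compound incubation in the IL-2-stimulated assay, with IFNγ signalling as the cellular potency readout, reported as pIC50.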

[5] = target: T1, E3 ubiquitin-protein ligase XIAP/Tyrosine-protein kinase JAK1 (Homo sapiens); assay: Protac activity at IAP/JAK1 in human THP1 cells assessed as increase in JAK1 degradation at 5 uM after 24 hrs by Western blot analysis relative to control; assay type: cell-based; settings: THP-1; how it was run: as §1
[6] = target: T2, E3 ubiquitin-protein ligase XIAP/Tyrosine-protein kinase JAK2 (Homo sapiens); assay: Protac activity at IAP/JAK2 in human THP1 cells assessed as increase in JAK2 degradation at 5 uM after 24 hrs by Western blot analysis relative to control; assay type: cell-based; settings: THP-1; how it was run: as §1
[7] = target: T1, E3 ubiquitin-protein ligase XIAP/Tyrosine-protein kinase JAK1 (Homo sapiens); assay: Protac activity at IAP/JAK1 in human THP1 cells assessed as increase in JAK1 degradation at 5 uM after 24 hrs in presence of IAP ligand by Western blot analysis; assay type: cell-based; settings: THP-1
How it was run: (§3)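 Unstimulated THP-1 cells were co-treated for 24 h with PROTAC and increasing concentrations of free, active IAP ligand. JAK1/JAK2 protein was quantified by automated Western blot against DMSO-treated basal levels, as the mean of n ≥ 3 separate experiments. Significance was assessed by one-tailed t-test.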

[8] = target: T2, E3 ubiquitin-protein ligase XIAP/Tyrosine-protein kinase JAK2 (Homo sapiens); assay: Protac activity at IAP/JAK2 in human THP1 cells assessed as increase in JAK2 degradation at 5 uM after 24 hrs in presence of IAP ligand by Western blot analysis; assay type: cell-based; settings: THP-1; how it was run: as §3
[9] = target: T2, E3 ubiquitin-protein ligase XIAP/Tyrosine-protein kinase JAK2 (Homo sapiens); assay: Protac activity at IAP/JAK2 in human THP1 cells assessed as increase in JAK2 ubiquitination by immunoprecipitation assay; assay type: cell-based; settings: THP-1
[10] = target: T2, E3 ubiquitin-protein ligase XIAP/Tyrosine-protein kinase JAK2 (Homo sapiens); assay: Protac activity at IAP/JAK2 in human THP1 cells assessed as increase in JAK2 degradation in presence of proteasome inhibitor MG132 by immunoprecipitation assay; assay type: cell-based; settings: THP-1
[11] = target: T1, E3 ubiquitin-protein ligase XIAP/Tyrosine-protein kinase JAK1 (Homo sapiens); assay: Protac activity at IAP/JAK1 in human THP1 cells assessed as increase in JAK1 degradation in presence of proteasome inhibitor MG132 by immunoprecipitation assay; assay type: cell-based; settings: THP-1
JAK3/JAK1 = JAK3/JAK1 (Homo sapiens, UniProt P23458+P52333); assay: Inhibition of JAK1/JAK3 in human PBMC cells assessed as reduction in IL2-induced IFNgamma production; assay type: cell-based; how it was run: as §2
[12] = target: Tyrosine-protein kinase JAK1 (Homo sapiens, UniProt P23458); assay: Inhibition of JAK1 (unknown origin)
How it was run: (§4)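 Isolated biochemical JAK enzyme assays. pIC50 values are means of multiple separate experiments (n ≥ 2).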

[13] = target: Tyrosine-protein kinase JAK2 (Homo sapiens, UniProt O60674); assay: Inhibition of JAK2 (unknown origin); how it was run: as §4
[14] = target: T3, Tyrosine-protein kinase JAK3 (Homo sapiens, UniProt P52333); assay: Inhibition of JAK3 (unknown origin); how it was run: as §4
T3 sequence (P52333 whole entry): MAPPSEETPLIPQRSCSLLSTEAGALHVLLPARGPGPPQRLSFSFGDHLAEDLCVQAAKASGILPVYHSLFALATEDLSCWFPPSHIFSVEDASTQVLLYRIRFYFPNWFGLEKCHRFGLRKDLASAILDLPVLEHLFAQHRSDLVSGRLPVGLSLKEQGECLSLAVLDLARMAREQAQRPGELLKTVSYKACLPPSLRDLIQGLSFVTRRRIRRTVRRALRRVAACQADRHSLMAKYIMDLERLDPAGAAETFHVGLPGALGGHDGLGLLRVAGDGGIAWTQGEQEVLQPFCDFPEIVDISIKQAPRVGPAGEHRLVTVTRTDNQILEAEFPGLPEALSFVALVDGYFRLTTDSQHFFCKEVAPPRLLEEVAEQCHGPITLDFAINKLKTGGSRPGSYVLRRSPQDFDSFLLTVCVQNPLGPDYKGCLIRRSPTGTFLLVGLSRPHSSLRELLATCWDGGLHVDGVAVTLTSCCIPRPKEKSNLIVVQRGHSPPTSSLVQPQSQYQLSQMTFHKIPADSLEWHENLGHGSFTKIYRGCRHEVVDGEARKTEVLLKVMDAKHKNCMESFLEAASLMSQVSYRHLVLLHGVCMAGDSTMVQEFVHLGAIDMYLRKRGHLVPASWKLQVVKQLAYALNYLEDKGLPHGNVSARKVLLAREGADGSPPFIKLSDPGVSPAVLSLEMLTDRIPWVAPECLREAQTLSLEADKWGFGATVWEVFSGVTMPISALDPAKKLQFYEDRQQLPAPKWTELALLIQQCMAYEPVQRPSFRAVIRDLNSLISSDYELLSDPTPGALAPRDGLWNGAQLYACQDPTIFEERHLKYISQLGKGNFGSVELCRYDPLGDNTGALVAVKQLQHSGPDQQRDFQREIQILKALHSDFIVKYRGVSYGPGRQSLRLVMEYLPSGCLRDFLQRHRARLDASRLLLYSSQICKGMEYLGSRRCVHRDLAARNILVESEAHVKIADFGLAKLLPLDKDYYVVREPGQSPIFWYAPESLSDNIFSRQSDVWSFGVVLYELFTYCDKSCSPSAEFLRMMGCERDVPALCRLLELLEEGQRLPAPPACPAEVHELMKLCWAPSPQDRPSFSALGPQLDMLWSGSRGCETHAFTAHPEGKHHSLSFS

Homo sapiens [15] = organism: Homo sapiens; assay: Selectivity ratio, difference between pIC50 for JAK1 (unknown origin) to pIC50 for inhibition of JAK1/JAK3 in human PBMC cells assessed as reduction in IL2-induced IFNgamma production; assay type: cell-based
How it was run: (§5)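 Permeability surrogate calculated as drop-off = 10^(biochemical JAK1 or JAK3 pIC50 − IL2 PBMC pIC50). The cellular step used a 1 h incubation.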

Homo sapiens [16] = organism: Homo sapiens; assay: Selectivity ratio, difference between pIC50 for JAK3 (unknown origin) to pIC50 for inhibition of JAK1/JAK3 in human PBMC cells assessed as reduction in IL2-induced IFNgamma production; assay type: cell-based; how it was run: as §5
[17] = target: T1, E3 ubiquitin-protein ligase XIAP/Tyrosine-protein kinase JAK1 (Homo sapiens); assay: Protac activity at IAP/JAK1 in human THP1 cells assessed as increase in JAK1 degradation at 10 uM after 24 hrs by Western blot analysis; assay type: cell-based; settings: THP-1; how it was run: as §1
[18] = target: T2, E3 ubiquitin-protein ligase XIAP/Tyrosine-protein kinase JAK2 (Homo sapiens); assay: Protac activity at IAP/JAK2 in human THP1 cells assessed as increase in JAK2 degradation at 10 uM after 24 hrs by Western blot analysis relative to control; assay type: cell-based; settings: THP-1; how it was run: as §1

T2 sequence (O60674 whole entry, looked up): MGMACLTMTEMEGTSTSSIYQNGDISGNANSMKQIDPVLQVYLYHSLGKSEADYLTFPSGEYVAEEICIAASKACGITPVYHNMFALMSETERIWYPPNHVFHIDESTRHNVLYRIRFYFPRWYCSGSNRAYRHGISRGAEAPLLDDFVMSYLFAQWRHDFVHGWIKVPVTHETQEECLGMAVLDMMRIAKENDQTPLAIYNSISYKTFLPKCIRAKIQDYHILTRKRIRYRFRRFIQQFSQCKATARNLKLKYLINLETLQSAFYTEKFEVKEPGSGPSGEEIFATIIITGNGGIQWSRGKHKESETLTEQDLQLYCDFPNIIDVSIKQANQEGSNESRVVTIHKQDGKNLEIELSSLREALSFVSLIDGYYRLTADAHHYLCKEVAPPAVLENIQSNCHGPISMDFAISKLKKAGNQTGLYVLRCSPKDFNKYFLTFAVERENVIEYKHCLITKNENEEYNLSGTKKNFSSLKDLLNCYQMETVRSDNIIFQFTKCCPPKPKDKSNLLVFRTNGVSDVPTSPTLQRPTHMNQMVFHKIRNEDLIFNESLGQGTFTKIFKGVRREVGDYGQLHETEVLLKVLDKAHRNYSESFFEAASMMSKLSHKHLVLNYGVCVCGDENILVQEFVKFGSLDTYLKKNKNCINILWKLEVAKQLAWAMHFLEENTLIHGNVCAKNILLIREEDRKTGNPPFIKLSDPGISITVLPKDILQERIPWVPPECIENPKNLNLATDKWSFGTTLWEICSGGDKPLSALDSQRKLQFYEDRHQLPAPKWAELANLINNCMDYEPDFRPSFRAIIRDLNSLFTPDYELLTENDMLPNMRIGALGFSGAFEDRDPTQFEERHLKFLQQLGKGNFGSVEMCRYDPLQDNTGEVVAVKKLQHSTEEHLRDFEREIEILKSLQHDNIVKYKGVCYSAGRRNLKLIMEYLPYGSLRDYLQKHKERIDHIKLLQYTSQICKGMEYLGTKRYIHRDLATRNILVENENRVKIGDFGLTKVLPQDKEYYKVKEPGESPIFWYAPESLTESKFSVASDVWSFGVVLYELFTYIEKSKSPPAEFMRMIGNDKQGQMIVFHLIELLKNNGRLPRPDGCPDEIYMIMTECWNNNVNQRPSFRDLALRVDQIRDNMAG
T2 sequence (P98170 whole entry, looked up): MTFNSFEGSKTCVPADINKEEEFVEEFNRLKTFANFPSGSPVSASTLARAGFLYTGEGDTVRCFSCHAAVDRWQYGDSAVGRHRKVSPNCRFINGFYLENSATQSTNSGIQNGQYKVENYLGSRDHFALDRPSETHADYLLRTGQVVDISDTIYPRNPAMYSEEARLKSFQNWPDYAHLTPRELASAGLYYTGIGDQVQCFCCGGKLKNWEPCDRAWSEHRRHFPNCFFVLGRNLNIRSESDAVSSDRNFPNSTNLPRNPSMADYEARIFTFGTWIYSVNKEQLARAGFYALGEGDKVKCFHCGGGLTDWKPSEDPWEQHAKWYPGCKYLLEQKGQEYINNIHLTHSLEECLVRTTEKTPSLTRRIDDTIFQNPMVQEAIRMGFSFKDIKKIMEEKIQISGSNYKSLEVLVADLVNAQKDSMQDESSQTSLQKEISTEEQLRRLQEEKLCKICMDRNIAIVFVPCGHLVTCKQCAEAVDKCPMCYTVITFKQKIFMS
T1 sequence (P23458 whole entry, looked up): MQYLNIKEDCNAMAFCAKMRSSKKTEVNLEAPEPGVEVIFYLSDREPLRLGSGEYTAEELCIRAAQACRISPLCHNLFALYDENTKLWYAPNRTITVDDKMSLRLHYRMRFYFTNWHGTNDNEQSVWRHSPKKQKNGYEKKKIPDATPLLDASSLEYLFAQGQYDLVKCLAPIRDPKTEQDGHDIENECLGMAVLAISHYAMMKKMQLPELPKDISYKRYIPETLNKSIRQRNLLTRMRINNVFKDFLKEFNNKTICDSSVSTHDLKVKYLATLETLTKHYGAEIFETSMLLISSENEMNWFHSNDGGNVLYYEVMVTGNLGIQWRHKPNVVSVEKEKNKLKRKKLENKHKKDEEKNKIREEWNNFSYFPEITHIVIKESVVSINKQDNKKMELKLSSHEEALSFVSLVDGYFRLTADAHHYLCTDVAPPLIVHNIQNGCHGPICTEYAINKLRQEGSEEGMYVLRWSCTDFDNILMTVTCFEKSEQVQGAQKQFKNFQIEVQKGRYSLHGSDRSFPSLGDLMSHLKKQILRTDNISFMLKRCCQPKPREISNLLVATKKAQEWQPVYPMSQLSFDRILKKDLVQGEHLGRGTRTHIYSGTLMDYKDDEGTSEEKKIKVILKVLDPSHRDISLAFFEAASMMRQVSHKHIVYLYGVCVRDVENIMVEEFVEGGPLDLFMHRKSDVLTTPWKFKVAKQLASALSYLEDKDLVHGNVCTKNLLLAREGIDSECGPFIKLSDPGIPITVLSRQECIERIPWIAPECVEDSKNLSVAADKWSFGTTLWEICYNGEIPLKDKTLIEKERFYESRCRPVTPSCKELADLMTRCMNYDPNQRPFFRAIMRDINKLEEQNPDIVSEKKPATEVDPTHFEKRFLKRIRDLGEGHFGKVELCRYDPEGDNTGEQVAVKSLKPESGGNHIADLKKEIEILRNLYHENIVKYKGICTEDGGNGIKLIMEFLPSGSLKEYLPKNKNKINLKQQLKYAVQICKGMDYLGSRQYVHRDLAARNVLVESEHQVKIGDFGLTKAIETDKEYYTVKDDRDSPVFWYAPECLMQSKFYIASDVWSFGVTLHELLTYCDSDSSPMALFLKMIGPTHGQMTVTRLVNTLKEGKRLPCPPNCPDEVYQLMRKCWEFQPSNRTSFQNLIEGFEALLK
T1 sequence (P98170 whole entry, looked up): as the sequence (P98170 whole entry, looked up) above
Tyrosine-protein kinase JAK2, sequence (O60674 whole entry): as the sequence (O60674 whole entry, looked up) above
JAK3/JAK1, sequence (P23458 whole entry, one chain of several): as the sequence (P23458 whole entry, looked up) above
Tyrosine-protein kinase JAK1, sequence (P23458 whole entry): as the sequence (P23458 whole entry, looked up) above

SMILES	Activity [1]	Activity [2]	chromatographic logD [3]	Activity [4]	Activity [5]	Activity [6]	also measured
CN[C@@H](C)C(=O)N[C@H](C(=O)N1C[C@@H](NC(=O)COCCOCCOCCOCCOc2cc(F)cc(CNc3nc(Nc4cnn(C)c4)ncc3Cl)c2F)C[C@H]1C(=O)N[C@@H]1CCCc2ccccc21)C1CCCCC1	Active	< 35%	5 to 8	inactive			
CN[C@@H](C)C(=O)N[C@H](C(=O)N1C[C@@H](NC(=O)CCCCCCCCCN2CCN(CCCOc3ccc(-c4cnc5cccc(-c6cc(F)c(CN7CCS(=O)(=O)CC7)c(F)c6)c5n4)cc3OC)CC2)C[C@H]1C(=O)N[C@@H]1CCCc2ccccc21)C1CCCCC1	Active	< 35%	5 to 8	inactive	48%	65%	Activity [7]: inactive; Activity [8]: inactive; Activity [9]: Active; Activity [10]: inactive; Activity [11]: inactive
CN[C@@H](C)C(=O)N[C@H](C(=O)N1C[C@@H](NC(=O)COCCOCCOCCOCCn2cc(Nc3ncc(Cl)c(NCc4cc(F)ccc4F)n3)cn2)C[C@H]1C(=O)N[C@@H]1CCCc2ccccc21)C1CCCCC1	Active	< 35%	5 to 8	inactive			
COc1cc(-c2cnc3cccc(-c4cc(F)c(CN5CCS(=O)(=O)CC5)c(F)c4)c3n2)ccc1OCCCN1CCOCC1			6		inactive	inactive	IC50 (JAK3/JAK1): 316 nM; IC50 [12]: 7.94 nM; IC50 [13]: 0.251 nM; IC50 [14]: 7.94 nM; Activity [7]: inactive; Activity [8]: inactive; Selectivity ratio (Homo sapiens [15]): 40; Selectivity ratio (Homo sapiens [16]): 40
CN[C@@H](C)C(=O)N[C@H](C(=O)N1C[C@@H](NC(=O)COCCOCCOCCOCCN2CCN(CCCOc3ccc(-c4cnc5cccc(-c6cc(F)c(CN7CCS(=O)(=O)CC7)c(F)c6)c5n4)cc3OC)CC2)C[C@H]1C(=O)N[C@@H]1CCCc2ccccc21)C1CCCCC1	Active	< 35%	5 to 8	inactive			
CN[C@@H](C)C(=O)N[C@H](C(=O)N1C[C@@H](NC(=O)CCCCCCCCCOc2cc(F)cc(CNc3nc(Nc4cnn(C)c4)ncc3Cl)c2F)C[C@H]1C(=O)N[C@@H]1CCCc2ccccc21)C1CCCCC1	Active	< 35%	5 to 8	inactive			Activity [17]: inactive; Activity [18]: inactive
CN[C@H](C)C(=O)N[C@@H](C(=O)N1C[C@H](NC(=O)CCCCCCCCCN2CCN(CCCOc3ccc(-c4cnc5cccc(-c6cc(F)c(CN7CCS(=O)(=O)CC7)c(F)c6)c5n4)cc3OC)CC2)C[C@@H]1C(=O)N[C@H]1CCCc2ccccc21)C1CCCCC1					inactive	inactive	
CN[C@@H](C)C(=O)N[C@H](C(=O)N1C[C@@H](NC(=O)CCCCCCCCCn2cc(Nc3ncc(Cl)c(NCc4cc(F)ccc4F)n3)cn2)C[C@H]1C(=O)N[C@@H]1CCCc2ccccc21)C1CCCCC1	Active	< 35%	5 to 8	inactive			
OCCn1cc(Nc2ncc(Cl)c(NCc3cc(F)ccc3F)n2)cn1			3.5				IC50 (JAK3/JAK1): 7.94 nM; IC50 [12]: < 0.158 nM; IC50 [13]: 0.316 nM; IC50 [14]: 1 nM; Selectivity ratio (Homo sapiens [15]): > 50; Selectivity ratio (Homo sapiens [16]): 8
